Source: PubChem BioAssay
Sampled rows, rich in hits. Any-hit rate of the full collection: about 2.3%.
TAAR1 antagonist: human TAAR1 antagonism; AID 624466; inhibition, % at 3 µM; CHO RD-HGA16 TAAR1, Fluo-8 calcium fluorescence, antagonist; 360,000 tested, 1.5% active; Q96RJ0;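 active = inhibition above a per-plate cutoff, the mean inhibition of test compounds on that plate plus 3 SD, cut at about 49% in these data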;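 also: 0% = DMSO plus EC80 beta-PEA response and 100% = DMSO alone without agonist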
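Test system: hTAAR1-expressing CHO RD-HGA16 cells, Gα16-coupled; Probe or stimulus: EC80 β-phenethylamine stimulus; Compound dosing: single nominal final test compound concentration of 3 µM; Timing: 140 s kinetic read after compound, 140 s after agonist; Signal: Fluo-8 calcium-sensitive fluorescence; Measure: % inhibition of agonist calcium response; Controls: DMSO and EC80 PEA controls.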
V1aR counter: V1a receptor agonism, counter-screen for OXTR agonists | AID 2797 | activation, % at 3 µM | P37288 | 320,000 tested, 0.25% active | CHO-V1R cells, Fluo-8 calcium fluorescence, agonist mode; 0% DMSO, 100% 3 nM vasopressin;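 active = activation above the mean activation of all tested compounds plus 3 SD, per screening run, cut at about 20% in these data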;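 also: signal is peak over basal fluorescence ratio across a 100 second FLIPR read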
Target sequence (P37288 whole entry, looked up): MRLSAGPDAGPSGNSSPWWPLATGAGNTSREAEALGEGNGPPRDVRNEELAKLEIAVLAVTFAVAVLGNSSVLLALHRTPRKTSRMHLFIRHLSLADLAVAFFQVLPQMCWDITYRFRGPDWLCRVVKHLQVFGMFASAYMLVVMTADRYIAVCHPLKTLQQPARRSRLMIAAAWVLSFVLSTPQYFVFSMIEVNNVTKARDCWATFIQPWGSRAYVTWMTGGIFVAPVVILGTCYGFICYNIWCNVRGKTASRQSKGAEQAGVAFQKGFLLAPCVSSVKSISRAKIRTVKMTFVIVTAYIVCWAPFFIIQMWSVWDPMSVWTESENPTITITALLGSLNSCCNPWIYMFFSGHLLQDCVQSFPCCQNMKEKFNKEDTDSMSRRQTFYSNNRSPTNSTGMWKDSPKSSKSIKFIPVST
OXTR potentiator: human OXTR potentiation; CHO-OTR cells, Fluo-8 calcium fluorescence, potentiator mode; 0% = oxytocin EC15, 100% = EC100; activation, % at 3 µM; 320,000 tested, 0.061% active;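 active = activation above that plate's cutoff, the mean activation of tested compounds plus 3 SD, cut at about 6.6% in these data, passing the limit was not always enough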;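 also: 100% uses oxytocin at 75 nM as the full agonist control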
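System: human OTR in CHO cells; Also added: sub-maximal oxytocin, roughly EC15; Timing: compound 6 min at room temperature before oxytocin, 100 s read; Technique: Fluo-8 intracellular calcium fluorescence, ex 470-495, em 515-575 nm; Controls: oxytocin EC15 low and EC100 high; Replication: singlicate.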
OXTR agonist: activates the human oxytocin receptor | activation, % at 3 µM | P30559 | CHO-OTR cells, Fluo-8 calcium fluorescence; normalized: DMSO 0%, oxytocin 100% | 320,000 tested, 0.32% active;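 active = activation above the mean of all tested compounds plus 3 SD, cutoff set per screening run, cut at about 20% in these data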;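 also: peak over basal fluorescence ratio from a 100 s FLIPR kinetic read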
TAAR1 agonist: human TAAR1 agonism; Q96RJ0; CHO RD-HGA16 TAAR1, Fluo-8 calcium fluorescence; vehicle wells 0%, saturating PEA agonist 100%; activation, % at 3 µM; 360,000 tested, 0.99% active;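 active = activation above the mean activation of all test compounds in the run plus 3 SD, cut at about 38% in these data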
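Benchmarks: low control DMSO, high control PEA (EC100); System: CHO RD-HGA16 cells carrying human TAAR1 plus Gα16; Detection: Fluo-8 fluorescence, 5 s baseline then 140 s kinetic read; Schedule: 17-24 h plating, Fluo-8 75 min 37 °C, 30 min RT; Read-out basis: % activation from peak over basal fluorescence ratio, DMSO-to-PEA scaled.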
The depositor's hits bear a star; x = not tested or not shown.

SMILES	TAAR1 antagonist	V1aR counter	OXTR potentiator	OXTR agonist	TAAR1 agonist
CN(C)S(=O)(=O)c1ccc(Nc2ccc(-c3ccc4c(c3)OCCO4)nn2)cc1	49*	2	-3	3	16
O=C1Nc2ccccc2-c2nnnn2C1N1CCCC1 (stereo not drawn)	-8	x	x	x	0
CCCCNc1cccc2c1S(=O)(=O)N[C@@H](Cc1ccccc1)CO2	11	x	x	x	0
CC(=O)C1=C(C)NC(=S)NC1c1ccccc1 (stereo not drawn)	10	x	x	x	-1
O=C(N[C@H](Cc1ccccc1)C(=O)NCCN1CCOCC1)[C@H]1O[C@@H](n2ccc(=O)[nH]c2=O)[C@H](O)[C@@H]1O	0	x	x	x	0
CCC(=O)c1ccc(OCC(=O)OCC(=O)N2c3ccccc3NC(=O)C2(C)C)cc1	52*	9	-15	5	13
Cc1ccccc1SCC(=O)OCC(=O)Nc1sccc1C(N)=O	49*	10	-12	19	16
Cc1cccc(N2C(=O)c3cccc4c(N)ccc(c34)C2=O)c1	45	139*	-27	172*	101*
CCCN(CC(=O)Nc1ccccc1OC)C(=O)c1ccc2[nH]c3c(c2c1)CC(C)CC3 (stereo not drawn)	51*	2	-6	0	15
[O-][N+](=Cc1ccccc1)CC1(O)CCCCC1	-12	x	x	x	1
O=C(Nc1ccon1)c1ccc(OC2CCCC2)cc1	5	3	-4	-1	6
COc1ccc(/C=N/Nc2nonc2N)cc1	11	-1	-2	-1	2
CC[C@@H]1Cc2[nH][nH]c(=O)c2[C@@H](c2ccc(Cl)cc2)O1	-10	x	x	x	1
C/C(=C\C(=O)c1ncc(C(F)(F)F)cc1Cl)N(C)C	-12	1	6	1	-1
COCCCNC(=S)N1CCN(c2nc(-c3ccc(F)cc3)cs2)CC1	52*	9	-22	10	9
Cc1ccc(NC(=O)C2CCN(C(=O)NCc3ccccc3)CC2)cc1C	-24	1	-2	0	7
CCCCCCCCOc1ccc(C2CC(=O)NC2=O)cc1 (stereo not drawn)	8	0	-6	0	-1
CCOc1cccc(NC(=O)c2ccc(S(=O)(=O)N(C)C)cc2)c1	-8	2	-5	0	3
C[C@@H](O)CNC(=O)c1[nH]cnc1C(=O)Nc1ccc(CNC(=O)OC(C)(C)C)cc1	49*	x	x	x	8
COc1c(C(=O)Nc2ccc(Cc3ccncc3)cc2)ccc2ccccc12	55*	9	-20	8	11
COc1cc(C#Cc2c(-c3cncn3C)n(C)c3ccc(-c4ccc(CN5CCOCC5)cc4)cc23)cc(OC)c1	56*	0	-2	0	3
CC1(C)Cc2c(sc(NC(=O)c3ccc(C(=O)c4ccccc4)cc3)c2C(N)=O)C(C)(C)N1	17	9	-15	17	46*
CCCCOCC1CN(CCCC)S(=O)(=O)c2c(cccc2N(C)S(=O)(=O)c2ccc(C)cc2)O1 (stereo not drawn)	3	x	x	x	0
CCN(CC(=O)Nc1ccccc1OC)C(=O)c1ccc2[nH]c3c(c2c1)CC(C)CC3 (stereo not drawn)	56*	8	-11	6	24
Cc1cc(NC(=O)CSc2nnc(-c3cccnc3)n2Cc2ccccc2)no1	-6	1	-3	0	4
COc1ccc(-c2cc(NC(=O)Cc3c(C)[nH]c4ccccc34)ccc2Nc2cccnc2)cc1F	26	x	x	x	2
CN1c2ccccc2C(C)(C)C12C=Nc1c(ccc3ccccc13)O2 (stereo not drawn)	43	1	-7	1	40*
CCOc1ccc2nc(N(CCCN(C)C)C(=O)c3ccc(S(=O)(=O)N4CCc5ccccc5C4)cc3)sc2c1	38	10	-10	13	43*
CN(CC(=O)Nc1ccc(OC(F)(F)F)cc1)C1CCCCC1	-13	-1	1	0	14
COCCN1C(=O)/C(=C/c2ccc(OCc3ccc(C(=O)O)cc3)c(OC)c2)SC1=Nc1ccccc1	73*	1	-9	1	19
